ChEMBL document CHEMBL5390295, “Isolinderalactone Ameliorates the Pathology of Alzheimer's Disease by Inhibiting the JNK Signaling Pathway” (2023)
Calls of active or inactive are those of the source. The calls are words filed in the database; no cut-off is given here.

Columns and labels:
Mus musculus [1] = assay: Anti-alzheimer activity against APP/PS1 dE9 double transgenic mouse model assessed as increase in time spent in the target quadrant at 10 mg/kg, ip administered once daily for 30 consecutive days measured on day 5 by morris water maze test; format: functional, organism-based; conditions: time 35.0 day
How it was run: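 Female APP/PS1 mice, 10 months old, about 30 g, 10 per group. Dosing was intraperitoneal in 1× PBS, once daily for one month (1 or 10 mg/kg test; 5 mg/kg donepezil). WT and untreated APP/PS1 controls got PBS. Morris water maze: training days 1–4, averaged escape latency. Day-5 probe trial ran 60 s with the platform removed, recording platform crossings and time per quadrant. Mean ± SEM.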

PC-12 [2] = assay: Induction of apoptosis in Abeta1-42 induced rat PC12 cells assessed as late apoptosis at 10 uM preincubated for 3 hrs followed by Abeta1-42 induction and measured after 24 hrs by Annexin V-FITC/PI staining based flow cytometry analysis (reference value: 0.7%); format: functional; conditions: time 27 hrs
PC-12 [3] = assay: Neuroprotective activity against Abeta1-42 induced rat PC12 cells assessed as […] at 1.25 to 10 uM preincubated for 3 hrs followed by Abeta1-42 induction and measured after 24 hrs by MTT assay; format: functional, cell-based; conditions: dose 1.25-10 µM, time 27.0 hrs
How it was run: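 PC12 cells were seeded at 5×10^3/well and pretreated 3 h with test compound (range or 10 μM), with or without SP600125 1.25 μM for 0.5 h beforehand. Cells were then exposed to 10 μM Aβ1–42 oligomers for 24 h. MTT 0.5 mg/mL was added for 3–4 h, formazan dissolved in DMSO, and absorbance read at 570 nm. Viability is given as % of control.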

PC-12 [4] = assay: Neuroprotective activity against Abeta1-42 induced rat PC12 cells assessed as decrease in JNK phosphorylation level at 10 uM preincubated for 3 hrs followed by Abeta1-42 induction and measured after 24 hrs by Western blot analysis; format: functional, cell-based; conditions: time 27.0 hrs
How it was run: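 Aβ1–42 challenge in PC12 cells was 10 μM for 24 h after 3 h pretreatment at 10 μM. SP600125 (1.25 μM) was added 0.5 h before pretreatment where used. Cells were lysed in RIPA and protein measured by BCA. Blotting used PVDF transfer, 5% BSA/TBST block for 2 h, primaries 1:1000 overnight at 4 °C, and HRP secondary for 2 h. Bcl-2/Bax ratio and band intensities were quantified.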

PC-12 [5] = assay: Induction of apoptosis in Abeta1-42 induced rat PC12 cells assessed as necrosis at 10 uM preincubated for 3 hrs followed by Abeta1-42 induction and measured after 24 hrs by Annexin V-FITC/PI staining based flow cytometry analysis (reference value: 0.0%); format: functional; conditions: time 27 hrs
Mus musculus [6] = assay: Anti-alzheimer activity against APP/PS1 dE9 double transgenic mouse model assessed as improvement in exploration time for novel object at 10 mg/kg, ip administered once daily for 30 consecutive days measured on day 2 by novel object recognition test; format: functional, organism-based; conditions: time 32.0 day
How it was run: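 Same mouse cohort and ip PBS dosing schedule (1 or 10 mg/kg; donepezil 5 mg/kg). Novel object recognition: two objects, 5 min session, with exploration frequency and duration scored within 2–3 cm of objects. After 24 h one object was replaced by a novel object and a second 5 min session was recorded.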

Mus musculus [7] = assay: Anti-alzheimer activity in hippocampus of APP/PS1 dE9 double transgenic mouse model assessed as suppression in p-JNK level at 10 mg/kg, ip administered once daily for 30 consecutive days by Western blot analysis; format: functional, organism-based; conditions: time 30.0 day
How it was run: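 Hippocampal homogenates from dosed APP/PS1 mice were extracted in RIPA and protein measured by BCA. Samples were run by SDS electrophoresis, transferred to 0.22 μm PVDF for 90 min, blocked with 5% BSA in TBST for 2 h at RT, and probed with primaries 1:1000 overnight at 4 °C. HRP secondary was applied for 2 h at RT.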

For `C=C[C@@]1(C)Cc2occ(C)c2[C@@H]2OC(=O)C(=C)[C@@H]21` [ISOLINDERALACTONE], the Activity (Mus musculus [1]) was “Active”, the Activity (PC-12 [2]) was 0.4% and the Activity (PC-12 [3]) was “Active”. The Activity (PC-12 [4]) was “Active”, the Activity (PC-12 [5]) was 0% and the Activity (Mus musculus [6]) was “Active”. The Activity (Mus musculus [7]) was “Active”.
